Experimental data reported in ChEMBL document CHEMBL1944574, “Inhibition of monoamine oxidase by selected C6-substituted chromone derivatives” (Eur J Med Chem, 2012).

Assays:
[1] = biological target: T1, Amine oxidase [flavin-containing] A (Homo sapiens, UniProt P21397); assay: Inhibition of recombinant human monoamine oxidase A expressed in insect microsomes using kynuramine as substrate after 20 mins by fluorescence spectrophotometry; parameters: species or system Microsome
T1 sequence (P21397 whole entry): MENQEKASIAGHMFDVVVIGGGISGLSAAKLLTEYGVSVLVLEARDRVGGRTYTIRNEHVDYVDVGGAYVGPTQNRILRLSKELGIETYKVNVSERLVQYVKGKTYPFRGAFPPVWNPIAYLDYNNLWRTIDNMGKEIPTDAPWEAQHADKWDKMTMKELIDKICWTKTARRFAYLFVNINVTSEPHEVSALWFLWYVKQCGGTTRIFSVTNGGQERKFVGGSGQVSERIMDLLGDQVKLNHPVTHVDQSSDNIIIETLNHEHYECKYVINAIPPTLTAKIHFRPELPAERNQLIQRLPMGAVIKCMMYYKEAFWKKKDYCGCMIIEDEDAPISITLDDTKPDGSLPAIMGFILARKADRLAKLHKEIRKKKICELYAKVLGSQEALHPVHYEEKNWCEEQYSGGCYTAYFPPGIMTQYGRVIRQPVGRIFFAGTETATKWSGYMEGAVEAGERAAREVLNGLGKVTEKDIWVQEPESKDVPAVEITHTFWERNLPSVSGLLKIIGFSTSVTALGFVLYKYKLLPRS
Procedure, shortened: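 Enzyme source: insect-cell microsomes with recombinant human MAO-A or MAO-B at 0.0075 mg protein/mL, with kynuramine as substrate. Buffer was potassium phosphate 100 mM, pH 7.4, made isotonic with 20.2 mM KCl. Six inhibitor concentrations (0–100 µM) spanned at least 3 log units. Incubation was 20 min at 37 °C, then stopped with 2 N NaOH. 4-Hydroxyquinoline was read by fluorescence ([…] nm as printed) against a 0.047–1.56 µM standard curve. IC50 came from sigmoidal fits of initial rate versus log inhibitor, in triplicate, mean ± SD.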

[2] = biological target: T2, Amine oxidase [flavin-containing] B (Homo sapiens, UniProt P27338); assay: Inhibition of recombinant human monoamine oxidase B expressed in insect microsomes using kynuramine as substrate after 20 mins by fluorescence spectrophotometry; parameters: species or system Microsome
T2 sequence (P27338 whole entry): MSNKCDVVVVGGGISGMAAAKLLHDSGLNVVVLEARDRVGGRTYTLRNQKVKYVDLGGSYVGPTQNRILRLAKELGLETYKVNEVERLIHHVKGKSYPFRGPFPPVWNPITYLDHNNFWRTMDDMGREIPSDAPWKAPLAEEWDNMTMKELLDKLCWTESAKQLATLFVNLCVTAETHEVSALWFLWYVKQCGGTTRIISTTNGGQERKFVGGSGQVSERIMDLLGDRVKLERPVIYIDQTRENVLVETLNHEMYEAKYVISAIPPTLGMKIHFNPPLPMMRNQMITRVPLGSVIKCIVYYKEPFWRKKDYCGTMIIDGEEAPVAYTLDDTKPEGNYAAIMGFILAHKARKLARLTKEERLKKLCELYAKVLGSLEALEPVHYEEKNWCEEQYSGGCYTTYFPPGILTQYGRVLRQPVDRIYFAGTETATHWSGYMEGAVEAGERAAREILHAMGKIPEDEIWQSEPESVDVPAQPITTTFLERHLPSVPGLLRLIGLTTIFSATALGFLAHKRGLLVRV
Procedure, shortened: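 Enzyme source: insect-cell microsomes with recombinant human MAO-A or MAO-B at 0.0075 mg protein/mL, with kynuramine as substrate. Six inhibitor concentrations (0–100 µM) spanned at least 3 log units. Incubation was 20 min at 37 °C, then stopped with 2 N NaOH. IC50 came from sigmoidal fits of initial rate versus log inhibitor, in triplicate, mean ± SD.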

Homo sapiens = species: Homo sapiens; assay: Selectivity index, ratio of IC50 for recombinant human monoamine oxidase A to IC50 for recombinant human monoamine oxidase B
[3] = biological target: T2, Amine oxidase [flavin-containing] B; assay: Competitive inhibition of recombinant human monoamine oxidase B at 0.064 uM preincubated for 15 to 60 mins before kynuramine substrate addition measured after 15 mins by Lineweaver-Burk plot analysis; conditions: 0.25 h
[4] = biological target: T1, Amine oxidase [flavin-containing] A; assay: Competitive inhibition of recombinant human monoamine oxidase A at 0.190 uM preincubated for 15 to 60 mins before kynuramine substrate addition measured after 15 mins; conditions: 0.25 h, 0.19 µM

Row | IC50 [1] | IC50 [2] | Ratio IC50 (Homo sapiens) | inhibition (INH) [3] | inhibition (INH) [4] | Structure (SMILES)
1 | 322 nM | – | – | – | – | O=c1ccoc2ccc(OCc3ccc(F)cc3)cc12
2 | 3120 nM | 21 nM | 149 | – | – | O=c1ccoc2ccc(OCCc3ccccc3)cc12
3 | 95 nM | 3.3 nM | 29 | Active | Active | O=c1ccoc2ccc(OCc3ccc(Br)cc3)cc12
4 | 879 nM | 2 nM | 440 | – | – | O=c1ccoc2ccc(OCc3ccc(C(F)(F)F)cc3)cc12
5 | 106 nM | – | – | – | – | O=c1ccoc2ccc(OCc3ccc(Cl)cc3)cc12
6 | 1910 nM | 57 nM | 34 | – | – | O=c1ccoc2ccc(OCCCc3ccccc3)cc12
7 | 3490 nM | 6 nM | 582 | – | – | Cc1ccc(COc2ccc3occc(=O)c3c2)cc1
8 | 1230 nM | 13 nM | 95 | – | – | O=c1ccoc2ccc(OCc3cccc(F)c3)cc12
9 | 175 nM | 22 nM | 8 | – | – | N#Cc1ccc(COc2ccc3occc(=O)c3c2)cc1
10 | 3300 nM | 53 nM | 62 | – | – | O=c1ccoc2ccc(OCc3ccccc3)cc12
11 | 424 nM | 3.6 nM | 118 | – | – | O=c1ccoc2ccc(OCc3cccc(Cl)c3)cc12
12 | 1130 nM | 19 nM | 59 | – | – | Cc1cccc(COc2ccc3occc(=O)c3c2)c1
13 | 255 nM | 76 nM | 3 | – | – | N#Cc1cccc(COc2ccc3occc(=O)c3c2)c1
14 | 386 nM | 2 nM | 193 | – | – | O=c1ccoc2ccc(OCc3cccc(Br)c3)cc12
15 | 480 nM | 27 nM | 18 | – | – | O=c1ccoc2ccc(OCCc3ccc(Br)cc3)cc12
